# Results pooled from the literature.
# Each line is one published result; the experiments were not run side by side.
# Target: Citron Rho-interacting kinase (CIT, Homo sapiens, UniProt O14578)
Structure (SMILES),assay,setting,remaining binding
C[C@@H](c1cccc(C#N)c1)n1cc(Cl)cc(C(N)=O)c1=N,"cell-free assay, competition with immobilised ligand",1 µM,100%
COc1ccnn2ncc(-c3ccnc(N(C)C)n3)c12,binding,1 µM,95%
O=C(NCCCN1CCOCC1)c1ccc(Nc2nccc(-c3cc4ccccc4s3)n2)cc1,"binding, competition with immobilised ligand",1 µM,77%
O=C(NCc1ncc(C(F)(F)F)cc1Cl)c1ccc2c(c1)C1(CCS(=O)(=O)CC1)[C@@H](C1CC1)N2S(=O)(=O)c1ccc(F)cc1,"cell-free assay, competition with immobilised ligand",1 µM,84%
O=C(c1ccc(Nc2nccc(-c3cc4ccccc4s3)n2)cc1)N1CCC(N2CCCC2)CC1,"binding, competition with immobilised ligand",1 µM,57%
O=c1nc(-c2ccccn2)sc2ccccc12,"binding, competition with immobilised ligand",1 µM,100%
O=C(NCC1CCOCC1)c1n[nH]cc1NC(=O)c1c(F)cccc1F,"binding, competition with immobilised ligand",1 µM,100%
O=C(c1ccc(Nc2ncc(Cl)c(-c3cc4ccccc4s3)n2)cc1)N1CCC(N2CCCC2)CC1,"binding, competition with immobilised ligand",1 µM,30%
c1ccc(N2CCN(Cc3nc4ccccc4[nH]3)CC2)nc1,"binding, competition with immobilised ligand",1 µM,88%
CN(C)c1ncc(F)c(-c2cnn3ncccc23)n1,binding,1 µM,100%
c1cncc(-c2cccc(Nc3nccc(NC4CCCCC4)n3)c2)c1,"binding, competition with immobilised ligand",10 µM,42%
CS(=O)(=O)N1CCCC(NC(=O)[C@H](CCC2CCCCC2)NC(=O)c2ccc(CNC(=O)c3cnc4ccccn34)cc2)C1 (stereo partly shown),"cell-free assay, competition with immobilised ligand",0.1 µM,100%
C[C@H]1CCN(c2nccc(-c3cnn4ncccc34)n2)C1,binding,1 µM,69%
CCN1CCN(Cc2ccc(C(=O)Nc3ccc(C)c(Oc4ccc5c(c4)CC(=O)N5)c3)cc2C(F)(F)F)CC1,"binding, competition with immobilised ligand",1 µM,65%
CNC(=O)[C@@H]1CC[C@@H](n2c(-c3ccc4cnccc4c3)nc3ccc(C(=O)NCc4cccc(C(N)=O)c4)cc32)C1,"binding, competition with immobilised ligand",1 µM,100%
Cc1cnn2ncc(-c3ccnc(N(C)C)n3)c2c1,binding,1 µM,82%
COc1cnc(Nc2cccc(S(N)(=O)=O)c2)nc1N1CCN(c2ccccc2)CC1,"binding, competition with immobilised ligand",1 µM,100%
CCOC(=O)c1cc2cc(-c3cc(C(=O)NCc4ccc(C(=O)O)cc4)nn3C)ccc2[nH]1,"cell-free assay, competition with immobilised ligand",0.1 µM,100%
N[C@@H]1CCN(c2nccc(-c3cnn4ncccc34)n2)C1,binding,1 µM,99%
